In publication PMC2196299 (The Journal of Experimental Medicine, 1997):

How the values were obtained:
human TAP = target: T1, human TAP (Homo sapiens, UniProt Q03518+Q03519); experiment: TAP-dependent peptide translocation assay in SLO-permeabilized human cells; format: cell-based
T1 sequence (Q03518 1-748): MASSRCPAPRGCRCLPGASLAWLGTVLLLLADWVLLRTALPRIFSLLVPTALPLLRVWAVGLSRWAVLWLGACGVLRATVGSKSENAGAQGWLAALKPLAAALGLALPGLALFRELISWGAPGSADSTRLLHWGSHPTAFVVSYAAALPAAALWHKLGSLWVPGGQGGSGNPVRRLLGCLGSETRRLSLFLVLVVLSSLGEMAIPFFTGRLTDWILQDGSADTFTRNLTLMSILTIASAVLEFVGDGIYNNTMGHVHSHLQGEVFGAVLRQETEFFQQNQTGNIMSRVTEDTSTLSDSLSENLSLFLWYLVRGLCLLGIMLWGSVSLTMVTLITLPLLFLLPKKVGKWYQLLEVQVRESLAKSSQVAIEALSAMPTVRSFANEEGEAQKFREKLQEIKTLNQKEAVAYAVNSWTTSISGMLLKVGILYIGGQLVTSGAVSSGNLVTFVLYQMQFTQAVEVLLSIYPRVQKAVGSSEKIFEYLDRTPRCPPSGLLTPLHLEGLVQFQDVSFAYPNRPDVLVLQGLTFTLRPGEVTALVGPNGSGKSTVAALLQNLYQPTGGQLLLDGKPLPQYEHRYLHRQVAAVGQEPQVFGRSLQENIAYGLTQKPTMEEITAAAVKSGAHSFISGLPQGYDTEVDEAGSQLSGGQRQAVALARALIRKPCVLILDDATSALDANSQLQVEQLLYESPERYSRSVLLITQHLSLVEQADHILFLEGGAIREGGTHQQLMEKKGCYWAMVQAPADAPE
T1 sequence (Q03519 1-686): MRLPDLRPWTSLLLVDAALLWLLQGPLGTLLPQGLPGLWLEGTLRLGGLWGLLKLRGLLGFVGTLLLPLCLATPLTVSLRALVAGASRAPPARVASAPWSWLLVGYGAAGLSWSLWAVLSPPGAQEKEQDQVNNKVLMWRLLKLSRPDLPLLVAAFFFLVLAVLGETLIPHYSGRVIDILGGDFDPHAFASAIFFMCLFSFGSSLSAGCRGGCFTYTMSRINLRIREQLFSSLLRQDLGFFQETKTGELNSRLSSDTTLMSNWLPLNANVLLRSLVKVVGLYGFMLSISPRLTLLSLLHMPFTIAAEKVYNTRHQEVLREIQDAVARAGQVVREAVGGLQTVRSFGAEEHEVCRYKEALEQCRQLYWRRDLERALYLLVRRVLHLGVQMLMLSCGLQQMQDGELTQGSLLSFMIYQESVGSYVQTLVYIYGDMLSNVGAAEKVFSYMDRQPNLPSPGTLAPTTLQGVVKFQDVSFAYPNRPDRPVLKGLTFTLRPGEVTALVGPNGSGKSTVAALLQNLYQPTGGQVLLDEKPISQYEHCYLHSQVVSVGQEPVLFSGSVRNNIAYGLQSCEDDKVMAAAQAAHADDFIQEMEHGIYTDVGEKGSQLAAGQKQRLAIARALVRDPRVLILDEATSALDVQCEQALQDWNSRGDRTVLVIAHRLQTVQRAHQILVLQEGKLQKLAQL
Outline: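 Hmy2.C1R cells washed in KCl/Hepes transport buffer (pH 7.3) at 4°C, then permeabilized with streptolysin O (2 U/ml, 10 min, 37°C). 10^6 cells/sample incubated 10 min at 37°C with chloramine T-iodinated peptide library, ATP-generating system and test compound (3.3 μM, or a concentration series). Stopped with ice-cold EDTA/azide buffer, NP-40 lysed, Con A–Sepharose capture, γ counting. Percent of no-inhibitor transport, duplicates.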

human TAP1+2 = target: T2, human TAP1+2 (Homo sapiens, UniProt Q03518+Q03519); format: binding
T2 sequence (Q03518 1-748): T1 sequence (Q03518 1-748)
T2 sequence (Q03519 1-686): T1 sequence (Q03519 1-686)

murine TAP = target: T3, murine TAP (Mus musculus, UniProt P21958+P36371); details: cited from earlier work
T3 sequence (P21958 1-724): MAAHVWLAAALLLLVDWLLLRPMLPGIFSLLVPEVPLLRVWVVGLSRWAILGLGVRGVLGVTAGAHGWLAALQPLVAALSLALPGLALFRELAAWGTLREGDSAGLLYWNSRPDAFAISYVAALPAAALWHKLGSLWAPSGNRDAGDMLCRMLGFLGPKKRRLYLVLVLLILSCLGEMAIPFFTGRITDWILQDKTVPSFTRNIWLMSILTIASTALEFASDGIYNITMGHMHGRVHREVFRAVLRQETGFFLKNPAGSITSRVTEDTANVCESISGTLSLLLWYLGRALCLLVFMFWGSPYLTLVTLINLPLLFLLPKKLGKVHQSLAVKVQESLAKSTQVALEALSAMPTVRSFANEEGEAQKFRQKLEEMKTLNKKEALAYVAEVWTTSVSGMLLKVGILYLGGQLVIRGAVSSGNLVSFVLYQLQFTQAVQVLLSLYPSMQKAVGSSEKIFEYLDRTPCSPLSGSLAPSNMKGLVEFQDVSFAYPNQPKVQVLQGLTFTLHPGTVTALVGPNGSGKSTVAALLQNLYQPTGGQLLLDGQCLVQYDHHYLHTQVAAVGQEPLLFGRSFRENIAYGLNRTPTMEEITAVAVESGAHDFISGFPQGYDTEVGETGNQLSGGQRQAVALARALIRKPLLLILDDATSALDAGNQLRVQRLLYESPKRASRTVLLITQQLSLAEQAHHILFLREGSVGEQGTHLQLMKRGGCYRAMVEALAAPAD
T3 sequence (P36371 1-702): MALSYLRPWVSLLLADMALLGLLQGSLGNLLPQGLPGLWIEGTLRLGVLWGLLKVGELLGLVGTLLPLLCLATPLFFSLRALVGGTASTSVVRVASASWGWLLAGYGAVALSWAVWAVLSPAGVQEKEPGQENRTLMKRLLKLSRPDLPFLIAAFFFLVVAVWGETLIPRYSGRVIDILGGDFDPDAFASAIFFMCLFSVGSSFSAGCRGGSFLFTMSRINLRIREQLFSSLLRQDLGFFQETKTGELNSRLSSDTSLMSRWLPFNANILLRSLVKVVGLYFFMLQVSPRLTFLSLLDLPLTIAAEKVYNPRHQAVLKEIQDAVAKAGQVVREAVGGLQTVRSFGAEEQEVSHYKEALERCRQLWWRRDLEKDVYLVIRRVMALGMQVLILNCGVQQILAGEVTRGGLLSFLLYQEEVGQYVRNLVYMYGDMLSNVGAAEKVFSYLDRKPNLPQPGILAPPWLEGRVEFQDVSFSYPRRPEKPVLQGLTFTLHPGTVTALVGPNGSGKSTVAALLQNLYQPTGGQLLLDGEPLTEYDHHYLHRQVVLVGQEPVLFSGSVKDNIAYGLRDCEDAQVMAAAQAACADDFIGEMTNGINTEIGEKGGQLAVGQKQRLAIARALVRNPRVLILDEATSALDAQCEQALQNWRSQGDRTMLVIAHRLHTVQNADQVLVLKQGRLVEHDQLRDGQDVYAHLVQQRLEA

Row | Substance | TAP subunits labeled by cross-linking (human TAP1+2) | ability to block or inhibit mouse TAP (murine TAP) | also measured
1 | 1–35 Tpa: 1–35-mer polypeptide with photoactivable phenylalanine analogue Tpa coupled to its NH2 terminus | Both TAP1 and TAP2 subunits were photolabeled | – | block of TAP function compared with the unmodified 1–35 polypeptide (human TAP; data not shown): less efficiently
2 | 1–35: peptide corresponding to residues 1–35 of ICP47 | – | – | concentration at which full inhibition had just been reached (human TAP; human cell line Hmy2.C1R, chosen for the alanine scan, Fig. 3 D): 3.3 µM
3 | ICP47: herpes simplex virus immediate early protein, 87–amino acid cytosolic polypeptide, inhibitor of TAP | – | inability | –
4 | N-acetylated ICP47-1–53: ICP47-1–53 N-acetylated on the resin | – | – | effect of N-acetylation on the ability to inhibit TAP (human TAP; human cell line Hmy2.C1R, compared with 1–53 polypeptide, Fig. 3 E): no effect
5 | ^125I-labeled Tyr21 1–35 polypeptide: 1–35 polypeptide labeled with 125I at Tyr 21 | only TAP1 crosslinks | – | –
6 | rICP47: recombinant ICP47 from HSV-1 | – | unable to block | –
